The results in this text go back to ChEMBL document CHEMBL1275443, “Functional diversity among metallo-beta-lactamases: characterization of the CAR-1 enzyme of Erwinia carotovora” (2008).

As a reminder, the MIC is the least concentration at which growth counts as inhibited.

≈ marks a conversion by molar mass, not a printed value.

Type in all cases: functional
The subject of assay [1] is Pectobacterium atrosepticum. As to the kind of experiment: Antimicrobial activity against Erwinia carotovora subsp. atroseptica DSM 30184 after 24 hrs by broth microdilution method. As to conditions: DSM 30184, 24 h. The essentials:
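CLSI broth microdilution in nutrient broth with an inoculum of 5 x 10^4 CFU/well. MIC was read after 24 h at 28°C under aerobic growth.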

The subject of assay [2] is Escherichia coli. As to the kind of experiment: Antimicrobial activity against Escherichia coli DH5alpha harboring plasmid pLBII carrying beta-lactamase CAR-1 gene after 24 hrs by broth microdilution method. In outline: (§1)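 MIC by CLSI broth microdilution in Mueller-Hinton broth at 37°C. Inoculum was 5 x 10^4 CFU/well, and growth was aerobic.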
For orientation: Dilution methods test growth across graded concentrations, often in twofold steps.

Assay [3] deals with Escherichia coli. Description: Antimicrobial activity against Escherichia coli DH5alpha harboring plasmid BC-SK after 24 hrs by broth microdilution method. In outline: as §1

The compound `CO/N=C(\C(=O)N[C@@H]1C(=O)N2C(C(=O)[O-])=C(C[N+]3(C)CCCC3)CS[C@H]12)c1csc(N)n1` yielded an MIC in assay [1] of 2 µg/mL (≈ 4.16 µM).
Consider `CC1(C)S[C@@H]2[C@H](NC(=O)[C@H](N)c3ccccc3)C(=O)N2[C@H]1C(=O)O` [AMPICILLIN], for which the MIC against Escherichia coli [2] turned out to be 4 µg/mL (≈ 11.4 µM); in the assay on Escherichia coli [3], 1 µg/mL (≈ 2.86 µM); in assay [1], 0.25 µg/mL (≈ 0.715 µM).
`C[C@H]1[C@H](NC(=O)/C(=N\OC(C)(C)C(=O)O)c2csc(N)n2)C(=O)N1S(=O)(=O)O` [AZTREONAM]: the MIC in the assay on Escherichia coli [2] was found to be 0.25 µg/mL (≈ 0.574 µM); in assay [1] it was 16 µg/mL (≈ 36.7 µM).
For `CO/N=C(\C(=O)N[C@@H]1C(=O)N2C(C(=O)O)=C(COC(C)=O)CS[C@H]12)c1csc(N)n1` [CEFOTAXIME], the minimum inhibitory concentration (MIC) in the assay with Escherichia coli [2] came to 16 µg/mL (≈ 35.1 µM); against Escherichia coli [3], 0.06 µg/mL (≈ 0.132 µM); in assay [1], 1 µg/mL (≈ 2.2 µM).
The corresponding values for `CO[C@@]1(NC(=O)Cc2cccs2)C(=O)N2C(C(=O)O)=C(COC(N)=O)CS[C@@H]21` [CEFOXITIN] are 8 µg/mL (≈ 18.7 µM), 4 µg/mL (≈ 9.36 µM) and 8 µg/mL (≈ 18.7 µM).
As to `CC(C)(O/N=C(\C(=O)N[C@@H]1C(=O)N2C(C(=O)[O-])=C(C[n+]3ccccc3)CS[C@H]12)c1csc(N)n1)C(=O)O` [CEFTAZIDIME], the values for the MIC (in the assay on Escherichia coli [2]; against Escherichia coli [3]; in assay [1]) were 1 µg/mL (≈ 1.83 µM), 0.5 µg/mL (≈ 0.915 µM) and 16 µg/mL (≈ 29.3 µM), respectively.
The corresponding values for `CO/N=C(\C(=O)N[C@@H]1C(=O)N2C(C(=O)O)=C(COC(N)=O)CS[C@H]12)c1ccco1` [CEFUROXIME] are 256 µg/mL (≈ 603 µM), 4 µg/mL (≈ 9.43 µM) and 0.5 µg/mL (≈ 1.18 µM).
On the same counts, the results for `CC(=O)OCC1=C(C(=O)O)N2C(=O)[C@@H](NC(=O)Cc3cccs3)[C@H]2SC1` [CEPHALOTHIN] are 64 µg/mL (≈ 161 µM), 16 µg/mL (≈ 40.4 µM) and 1 µg/mL (≈ 2.52 µM).
`C[C@@H](O)[C@H]1C(=O)N2C(C(=O)O)=C(SCCNC=N)C[C@H]12` [IMIPENEM ANHYDROUS] had an MIC in assay [1] of 0.12 µg/mL (≈ 0.401 µM).
`C[C@@H](O)[C@H]1C(=O)N2C(C(=O)O)=C(S[C@@H]3CN[C@H](C(=O)N(C)C)C3)[C@H](C)[C@H]12` [MEROPENEM]: the MIC is 0.06 µg/mL (≈ 0.156 µM) against Escherichia coli [2], 0.03 µg/mL (≈ 0.0782 µM) against Escherichia coli [3] and 0.25 µg/mL (≈ 0.652 µM) in assay [1].
The corresponding values for `CCN1CCN(C(=O)N[C@@H](C(=O)N[C@@H]2C(=O)N3[C@@H]2SC(C)(C)[C@@H]3C(=O)O)c2ccccc2)C(=O)C1=O` [PIPERACILLIN] are 2 µg/mL (≈ 3.86 µM), 1 µg/mL (≈ 1.93 µM) and 64 µg/mL (≈ 124 µM).
`CO[C@@]1(NC(=O)C(C(=O)O)c2ccsc2)C(=O)N2[C@@H](C(=O)O)C(C)(C)S[C@@H]21` (some centres undefined) [TEMOCILLIN]: the MIC in the assay with Escherichia coli [2] was determined as 16 µg/mL (≈ 38.6 µM); against Escherichia coli [3], 16 µg/mL (≈ 38.6 µM); in assay [1], 64 µg/mL (≈ 154 µM).
`CC1(C)S[C@@H]2[C@H](NC(=O)[C@H](C(=O)O)c3ccsc3)C(=O)N2[C@H]1C(=O)O` [TICARCILLIN]: the MIC in the assay with Escherichia coli [2] amounted to 8 µg/mL (≈ 20.8 µM); against Escherichia coli [3] it was 4 µg/mL (≈ 10.4 µM); in assay [1] it was 4 µg/mL (≈ 10.4 µM).
